The record followed here is ChEMBL document CHEMBL2434884, “Natural product derived antiprotozoal agents: synthesis, biological evaluation, and structure-activity relationships of novel chromene and chromane derivatives” (J Med Chem, 2013).

Data set [1] deals with Leishmania donovani. Kind of data set: Antiprotozoal activity against Leishmania donovani assessed as parasite growth inhibition.
For data set [2], the system named is Plasmodium falciparum. The data set is described as follows: Antiprotozoal activity against chloroquine/pyrimethamine-resistant erythrocytic form of Plasmodium falciparum K1 assessed as parasite growth inhibition. It is filed as functional, organism-based.
In data set [3] the test system is Plasmodium falciparum. Kind of data set: Potency index, ratio of chloroquine IC50 to compound IC50 for chloroquine/pyrimethamine-resistant erythrocytic form of Plasmodium falciparum K1. It is filed as functional.
Data set [4] deals with Trypanosoma brucei rhodesiense. The data set is described as follows: Antiprotozoal activity against trypomastigote form of Trypanosoma brucei rhodesiense STIB 900 assessed as parasite growth inhibition. It is filed as functional, organism-based.
A short description of data set [5]: Selectivity index, ratio of IC50 for rat L6 cells to ratio of IC50 for trypomastigote form of Trypanosoma brucei rhodesiense STIB 900. It is filed as toxicity, cell-based. The following applies: read-out: Selectivity Index.
Data set [6] can be described thus: Selectivity index, ratio of IC50 for rat L6 cells to ratio of IC50 for chloroquine/pyrimethamine-resistant erythrocytic form of Plasmodium falciparum K1. It is filed as toxicity, cell-based. The note with it: read-out: Selectivity Index.
For data set [7], the system named is Leishmania tarentolae. The data set is described as follows: Antiprotozoal activity against promastigote form of Leishmania tarentolae P10 assessed as parasite growth inhibition after 48 hrs by MTT assay. It is filed as functional, organism-based. The note with it: P10, 48 h. In a few lines: (§1)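 Promastigotes of nonpathogenic lizard-infecting L. tarentolae strain P10, cultured in hemin-supplemented BHI medium; IC50 determined.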
Background: Tetrazolium dyes change colour on reduction, which living cells bring about.

Another data set concerns L6. The data set is described as follows: Cytotoxicity against rat L6 cells. It is filed as cell-based. An outline of the steps:
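L6 rat skeletal myoblasts; cytotoxicity IC50 determined at the Swiss Tropical and Public Health Institute by an earlier standard protocol.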

The test system of data set [8] is Trypanosoma cruzi. Kind of data set: Antiprotozoal activity against intracellular amastigote form of Trypanosoma cruzi Tulahuen C4 assessed as parasite growth inhibition. It is filed as functional, organism-based.
Data set [9] deals with Leishmania donovani. Kind of data set: Antiprotozoal activity against axenic amastigote form of Leishmania donovani MHOM/ET/67/L82 assessed as parasite growth inhibition. It is filed as functional, organism-based.
A short description of data set [10]: Selectivity index, ratio of IC50 for rat L6 cells to ratio of IC50 for axenic amastigote form of Leishmania donovani MHOM/ET/67/L82. It is filed as toxicity, cell-based. The note with it: read-out: Selectivity Index.
Data set [11] concerns Trypanosoma cruzi. The data set is described as follows: Antiprotozoal activity against Trypanosoma cruzi assessed as parasite growth inhibition. It is filed as functional, organism-based. In a few lines:
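T. cruzi intracellular amastigote stage, Tulahuen C4 strain; assayed at the Swiss Tropical and Public Health Institute by an earlier standard protocol.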

The test system of data set [12] is Leishmania tarentolae. Kind of data set: Antiprotozoal activity against Leishmania tarentolae assessed as parasite growth inhibition. It is filed as functional, organism-based. In a few lines: as §1

Usually IC50 stands for the concentration at which inhibition is half-maximal.

On to `CCCCCCCCCCCCCCCCOP(=O)([O-])OCC[N+](C)(C)C` [MILTEFOSINE], for which the IC50 with Leishmania donovani [1] was found to be 0.361 µM.
As to `CC(NCCCc1ccccc1)c1cc2c(cc1O)OC(C)(C)C=C2` (centres undefined), the IC50 in the data set with Plasmodium falciparum [2] was found to be 0.01 µM; in data set [4], 5.31 µM; in the data set on Leishmania tarentolae [7] it was 6.2 µM; in the data set on L6, 27 µM. Further, in the data set with Plasmodium falciparum [3], the “Ratio IC50” value came out at 25. In addition, the selectivity ratio was 5.08 in data set [5] and 1820 in data set [6].
In the case of `COc1cc2c(cc1C(C)NCCc1ccccc1)C=CC(C)(C)O2` (centres undefined), the IC50 was 2.42 µM in the data set with Plasmodium falciparum [2]; 2.22 µM in data set [4]; 9.1 µM in the data set with Trypanosoma cruzi [8]; 127 µM in the data set with Leishmania donovani [9]; 1.04 µM in the data set with Leishmania tarentolae [7]; 15.4 µM with L6. Besides, the results for the selectivity ratio in data set [5], in data set [6] and in data set [10] were 6.93, 6.34 and 0.12, respectively.
Consider `O=C(Cn1ccnc1[N+](=O)[O-])NCc1ccccc1` [BENZNIDAZOLE], for which, in the data set with Trypanosoma cruzi [11], the IC50 was 1.57 µM.
As for `COc1cc2c(cc1C(C)N1CCOCC1)C=CC(C)(C)O2` (centres undefined), the IC50 in the data set on Plasmodium falciparum [2] came to 9.92 µM; in data set [4], 96.2 µM; in the data set with Trypanosoma cruzi [8], 110 µM; in the data set with Leishmania donovani [9], 148 µM; with Leishmania tarentolae [7], 12.4 µM; in the data set with L6, 157 µM. In addition, the selectivity ratio in data set [5] came out at 1.63; in data set [6], 15.9; in [10], 1.06.
For `C/C=C(/C)C(=O)OC(C)c1cc2c(cc1OC)OC(C)(C)C=C2` (centres undefined), the IC50 with Plasmodium falciparum [2] was 18.9 µM; in data set [4], 157 µM; in the data set with Trypanosoma cruzi [8] it was 61.4 µM; with Leishmania donovani [9], 46.2 µM; with Leishmania tarentolae [7], 21.3 µM; in the data set on L6, 139 µM. The figures for the selectivity ratio in data set [5], in [6] and in data set [10] were 0.89, 7.35 and 3, respectively.
As to `COc1cc2c(cc1C(C)NCC1CCCCC1)C=CC(C)(C)O2` (centres undefined), the IC50 with Plasmodium falciparum [2] was 2.46 µM; in data set [4], 2.16 µM; in the data set on Trypanosoma cruzi [8], 12.9 µM; in the data set with Leishmania donovani [9], 139 µM; with Leishmania tarentolae [7], 0.65 µM; with L6, 14.5 µM. In addition, the selectivity ratio was found to be 6.69 in data set [5], 5.88 in data set [6] and 0.1 in data set [10].
In the case of `COc1cc2c(cc1C(C)NC(=O)c1ccccc1)C=CC(C)(C)O2` (centres undefined), the IC50 with Plasmodium falciparum [2] is 11.5 µM; in data set [4] it was 23.4 µM; with Trypanosoma cruzi [8], 36.8 µM; with Leishmania donovani [9] it was 26.3 µM; in the data set with Leishmania tarentolae [7], 8.61 µM; with L6 it was 34.8 µM. In addition, the selectivity ratio was found to be 1.45 in data set [5], 3.01 in data set [6] and 1.3 in data set [10].
Consider `N=C(N)c1ccc(OCCCCCOc2ccc(C(=N)N)cc2)cc1` [PENTAMIDINE], for which the IC50 in the data set with Leishmania tarentolae [12] was determined as 0.03 µM.
In the case of `CC(NCc1ccccc1)c1cc2c(cc1O)OC(C)(C)C=C2` (centres undefined), the IC50 in the data set on Plasmodium falciparum [2] stood at 0.02 µM; in data set [4], 6.18 µM; with Leishmania tarentolae [7], 12.4 µM; with L6, 109 µM. For the same compound, the “Ratio IC50” value in the data set on Plasmodium falciparum [3] was 10. The selectivity ratio in [5] came to 17.7; in data set [6] it was 6760.
On to `COc1cc2c(cc1C(C)NC(=O)Cc1ccccc1)C=CC(C)(C)O2` (centres undefined), for which the IC50 was 31 µM in the data set with Plasmodium falciparum [2]; 103 µM in data set [4]; 44.7 µM in the data set on Trypanosoma cruzi [8]; 53.8 µM with Leishmania donovani [9]; 7.69 µM in the data set with Leishmania tarentolae [7]; 86.5 µM in the data set with L6. Also, the values for the selectivity ratio in data set [5], in [6] and in [10] were 0.83, 2.79 and 1.6, respectively.
Take `COc1cc2c(cc1C(C)NCCCc1ccccc1)C=CC(C)(C)O2` (centres undefined): the IC50 was found to be 0.85 µM in the data set with Plasmodium falciparum [2]; 1.03 µM in data set [4]; 13.6 µM in the data set with Trypanosoma cruzi [8]; 101 µM in the data set with Leishmania donovani [9]; 0.22 µM in the data set with Leishmania tarentolae [7]; 1.08 µM in the data set on L6. Besides, the selectivity ratio in data set [5] amounted to 1.05; in data set [6], 1.27; in data set [10] it was 0.01.
`CCNC(C)c1cc2c(cc1OC)OC(C)(C)C=C2` (centres undefined): the IC50 in the data set on Plasmodium falciparum [2] stood at 8.12 µM; in [4], 22.8 µM; in the data set on Trypanosoma cruzi [8], 91.5 µM; in the data set on Leishmania donovani [9], 365 µM; in the data set with Leishmania tarentolae [7], 8.76 µM; in the data set with L6 it was 176 µM. Moreover, the results for the selectivity ratio in [5], in data set [6] and in data set [10] were 7.71, 22 and 0.48, respectively.
